For 24 compounds, IC50 and inhibition results are on record in ChEMBL document CHEMBL2062498, “3-Arylcoumarin derivatives manifest anti-proliferative activity through Hsp90 inhibition” (ACS Med Chem Lett, 2012).

For assay [1], the system named is MCF7. Description: Antiproliferative activity against estrogen receptor-positive in human MCF7 cells. Type of assay: functional, cell-based. The method in brief:
(§1)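 IC50 values for growth inhibition are reported as means ± standard deviations from at least two separate experiments, each run in triplicate.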

Assay [2] deals with SK-BR-3. Description: Antiproliferative activity against estrogen receptor-negative Her2 overexpressing in human SKBR3 cells. Type of assay: functional, cell-based. The method in brief: as §1
Assay [3] deals with Heat shock protein HSP 90-beta (Homo sapiens) (UniProt P08238). The assay can be described thus: Inhibition of HSP90 in human MCF7 cells assessed as degradation of Akt protein after 24 hrs by Western blot analysis. Type of assay: cell-based. The method in brief: (§2)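 MCF-7 breast cancer cells were exposed to a range of test concentrations (μM) for 24 h, then lysed. Lysates were immunoblotted for the Hsp90-dependent clients Raf-1 and Akt, and also for Hsp90 itself. Actin served as the non-Hsp90-dependent reference protein.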
Sequence of Heat shock protein HSP 90-beta (Homo sapiens) (P08238 whole entry): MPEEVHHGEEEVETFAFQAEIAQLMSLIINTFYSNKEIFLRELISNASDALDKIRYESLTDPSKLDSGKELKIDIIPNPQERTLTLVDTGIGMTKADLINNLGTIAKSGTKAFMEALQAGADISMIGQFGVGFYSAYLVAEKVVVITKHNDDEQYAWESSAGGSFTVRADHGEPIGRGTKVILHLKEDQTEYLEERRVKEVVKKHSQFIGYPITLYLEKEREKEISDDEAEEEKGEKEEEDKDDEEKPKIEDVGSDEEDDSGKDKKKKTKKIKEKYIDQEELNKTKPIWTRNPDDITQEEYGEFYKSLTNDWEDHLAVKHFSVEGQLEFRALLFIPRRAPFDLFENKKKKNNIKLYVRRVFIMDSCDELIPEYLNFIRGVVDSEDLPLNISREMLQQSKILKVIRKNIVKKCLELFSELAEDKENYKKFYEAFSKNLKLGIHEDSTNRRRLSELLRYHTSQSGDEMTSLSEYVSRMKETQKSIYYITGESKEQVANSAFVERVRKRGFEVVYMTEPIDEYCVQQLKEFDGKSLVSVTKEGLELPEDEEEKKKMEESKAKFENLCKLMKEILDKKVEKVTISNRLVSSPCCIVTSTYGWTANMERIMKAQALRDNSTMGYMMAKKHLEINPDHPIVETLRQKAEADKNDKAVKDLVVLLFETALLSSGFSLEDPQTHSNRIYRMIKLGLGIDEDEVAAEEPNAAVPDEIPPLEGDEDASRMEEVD
In general terms: In western blotting, separated proteins are transferred to a membrane and probed.

Assay [4] shares this target. The assay can be described thus: Inhibition of HSP90 in human MCF7 cells assessed as degradation of Raf1 protein after 24 hrs by Western blot analysis. It is filed as cell-based. The method, boiled down: as §2

For `Cc1c(OC2CCN(C)CC2)ccc2cc(-c3ccc(OC(F)(F)F)cc3)c(=O)oc12`, the values for the IC50 in assay [1] and in assay [2] were 1.65 µM and 4.51 µM, respectively.
The like results for `COc1ccc(-c2cc3ccc(OC4CCN(C)CC4)c(C)c3oc2=O)cc1` were, in that order, 1.97 µM and 5.52 µM.
Turning to `CN1CCC(Oc2ccc3cc(-c4ccc5c(c4)OCO5)c(=O)oc3c2)CC1`, the 50% inhibitory concentration (IC50) (as a rule, the concentration that gives 50% inhibition) in assay [1] worked out at 8.79 µM; in assay [2] it was 14.8 µM.
The like results for `COc1ccc(-c2cc3ccc(OC4CCN(C)CC4)cc3oc2=O)cc1` were, in that order, 16.9 µM and 29.9 µM.
The like results for `CN1CCC(Oc2ccc3cc(-c4cccc(C(F)(F)F)c4)c(=O)oc3c2)CC1` were, in that order, 4.64 µM and 9.21 µM.
The like results for `CN1CCC(Oc2ccc3cc(-c4ccc(C(C)(C)C)cc4)c(=O)oc3c2)CC1` were, in that order, 2.36 µM and 4.42 µM.
Consider `CN1CCC(Oc2ccc3cc(-c4ccc(OC(F)(F)F)cc4)c(=O)oc3c2)CC1`, for which the figures for the IC50 in assay [1] and in assay [2] were 4.12 µM and 5.78 µM, respectively.
The like results for `CN1CCC(Oc2ccc3cc(-c4ccccc4-c4ccccc4)c(=O)oc3c2)CC1` were, in that order, 15.6 µM and 15.6 µM.
In the case of `CN1CCC(Oc2ccc3cc(-c4ccc(F)cc4)c(=O)oc3c2)CC1`, the half-maximal inhibitory concentration (IC50) is 10.5 µM in assay [1] and 43.9 µM in assay [2].
The like results for `Cc1c(OC2CCN(C)CC2)ccc2cc(-c3ccc(F)cc3)c(=O)oc12` were, in that order, 3.83 µM and 7.38 µM.
The like results for `CN1CCC(Oc2ccc3cc(-c4cc5ccccc5o4)c(=O)oc3c2)CC1` were, in that order, 4.93 µM and 5.84 µM.
For `Cc1ccc(-c2cc3ccc(OC4CCN(C)CC4)cc3oc2=O)cc1`, the 50% inhibitory concentration (IC50) in assay [1] was 8.6 µM; in assay [2] it was 11.2 µM.
Consider `CN1CCC(Oc2ccc3cc(-c4ccc(Oc5ccccc5)cc4)c(=O)oc3c2)CC1`, for which the IC50 turned out to be 1.45 µM in assay [1] and 4.43 µM in assay [2].
The like results for `CN1CCC(Oc2ccc3cc(-c4cccc(C#N)c4)c(=O)oc3c2)CC1` were, in that order, 8.42 µM and 10.6 µM.
The like results for `CN1CCC(Oc2ccc3cc(-c4cccc(F)c4)c(=O)oc3c2)CC1` were, in that order, 7.67 µM and 24.9 µM.
`CN1CCC(Oc2ccc3cc(-c4cc5ccccc5s4)c(=O)oc3c2)CC1`: the IC50 stood at 0.81 µM in assay [1] and 0.98 µM in assay [2]. For the same compound, the inhibition result in assay [3] and in assay [4] was “Dose-dependent effect” each time.
As for `CN1CCC(Oc2ccc3cc(-c4ccccc4Cl)c(=O)oc3c2)CC1`, the figures for the IC50 in assay [1] and in assay [2] were 10.6 µM and 25.4 µM, respectively.
The like results for `CN1CCC(Oc2ccc3cc(-c4cccc(Cl)c4)c(=O)oc3c2)CC1` were, in that order, 5.79 µM and 9.46 µM.
As for `Cc1c(OC2CCN(C)CC2)ccc2cc(-c3ccccc3)c(=O)oc12`, the IC50 is 7.72 µM in assay [1] and 14.3 µM in assay [2].
For the compound `CN1CCC(Oc2ccc3cc(-c4ccc(-c5ccccc5)cc4)c(=O)oc3c2)CC1`, the IC50 worked out at 3.08 µM in assay [1] and 3.33 µM in assay [2].
The like results for `CN1CCC(Oc2ccc3cc(-c4ccccc4)c(=O)oc3c2)CC1` were, in that order, 29 µM and 38.4 µM.
The like results for `CN1CCC(Oc2ccc3cc(-c4ccc(Cl)cc4)c(=O)oc3c2)CC1` were, in that order, 3.89 µM and 8.24 µM.
On to `Cc1c(OC2CCN(C)CC2)ccc2cc(-c3ccc(Cl)cc3)c(=O)oc12`, for which the IC50 in assay [1] amounted to 1.24 µM; in assay [2], 4.94 µM.
For the compound `Cc1c(OC2CCN(C)CC2)ccc2cc(-c3ccc4c(c3)OCO4)c(=O)oc12`, the results for the IC50 in assay [1] and in assay [2] were 3.71 µM and 5.21 µM, respectively.
